From ChEMBL document CHEMBL1177835, “A note to the biological activity of benzoxazine derivatives containing the thioxo group” (Eur J Med Chem, 2010)
Values after ≈ are worked out from the molar mass of the structure shown.

Experiments:
[1] = tested on: Mycobacterium avium; assay: Antimycobacterial activity against Mycobacterium avium CNCTC My 330/88 after 14 days by microdilution method; assay type: functional; conditions: CNCTC My 330/88, 336 h
Summary of the method: (§1)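 MIC determined by a dilution micromethod. Strains came from the Czech National Collection of Type Cultures, Prague. Compounds were added to the medium as DMSO solutions. Each inoculum was also plated in parallel on Löwenstein–Jensen medium to check its sterility and growth. The M. avium strain is identical with ATCC 25291 and resistant to INH.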

[2] = tested on: HUVEC; assay: Antiproliferative activity against HUVEC after 72 hrs by using methylene blue staining; assay type: cell-based; conditions: human
Summary of the method: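 HUVEC in culture medium with ultraglutamine, gentamicin, 10% heat-inactivated FBS, 37 °C. Harvested in log phase by trypsinization; about 10,000 cells/well. Compounds in DMSO, diluted in DMEM, incubated 72 h at 37 °C, 5% CO2. Cells then glutaraldehyde-fixed, stained with 0.05% methylene blue for 15 min, eluted with 0.33 N HCl, OD 660 nm. GI50 taken at 50% intersection versus untreated control.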

[3] = tested on: Mycobacterium tuberculosis; assay: Antimycobacterial activity against Mycobacterium tuberculosis CNCTC My 331/88 after 14 days by microdilution method; assay type: functional; conditions: CNCTC My 331/88, 336 h; summary of the method: as §1
[4] = tested on: HeLa; assay: Cytotoxicity against human HeLa cells after 72 hrs by using methylene blue staining; assay type: functional, cell-based
Summary of the method: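 HeLa cells in RPMI 1640 with supplements, preincubated 48 h without compound. Compound dilutions were then applied to subconfluent monolayers for 72 h at 37 °C, 5% CO2. Cells were glutaraldehyde-fixed, stained with 0.05% methylene blue, eluted with 0.33 N HCl and read at OD 660 nm. CC50 taken at 50% intersection versus negative control.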

[5] = tested on: K562; assay: Antiproliferative activity against human K562 cells after 72 hrs by celltiter-blue assay; assay type: functional, cell-based
Summary of the method: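 K-562 grown in RPMI 1640 with ultraglutamine, gentamicin, 10% heat-inactivated FBS at 37 °C; about 10,000 cells/well. Compounds dissolved in DMSO and diluted in DMEM, incubated 72 h at 37 °C, 5% CO2. Viability read by CellTiter-Blue resazurin reduction. GI50 taken where the dose-response curve crosses 50% of untreated control.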

[6] = tested on: Mycobacterium kansasii; assay: Antimycobacterial activity against Mycobacterium kansasii CNCTC My 235/80 after 21 days by microdilution method; assay type: functional; conditions: CNCTC My 235/80, 504 h
Summary of the method: (§2)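 Dilution micromethod for MIC; compounds added to medium as DMSO solutions. Each strain also inoculated onto Löwenstein–Jensen medium to control inoculum sterility and growth. Strain 6509/96 is a clinical isolate; CNCTC strains from the Czech national type culture collection.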

[7] = tested on: Mycobacterium avium; assay: Antimycobacterial activity against Mycobacterium avium CNCTC My 330/88 after 21 days by microdilution method; assay type: functional; conditions: CNCTC My 330/88, 504 h; summary of the method: as §1
[8] = tested on: Mycobacterium tuberculosis; assay: Antimycobacterial activity against Mycobacterium tuberculosis CNCTC My 331/88 after 21 days by microdilution method; assay type: functional; conditions: CNCTC My 331/88, 504 h; summary of the method: as §1
[9] = tested on: Mycobacterium kansasii; assay: Antimycobacterial activity against Mycobacterium kansasii 6509/96 after 21 days by microdilution method; assay type: functional; conditions: 6509/96, 504 h; summary of the method: as §2
[10] = tested on: Mycobacterium kansasii; assay: Antimycobacterial activity against Mycobacterium kansasii 6509/96 after 14 days by microdilution method; assay type: functional; conditions: 6509/96, 336 h; summary of the method: as §2
[11] = tested on: Mycobacterium kansasii; assay: Antimycobacterial activity against Mycobacterium kansasii CNCTC My 235/80 after 14 days by microdilution method; assay type: functional; conditions: CNCTC My 235/80, 336 h; summary of the method: as §2

## O=c1oc2ccc(Cl)cc2c(=S)n1Cc1ccc(Cl)c(Cl)c1
[1]
  MIC: 62.5 µM (≈ 23.3 µg/mL)
[2]
  Activity: Toxic
[3]
  MIC: 32 µM (≈ 11.9 µg/mL)
[4]
  Activity: Toxic
[5]
  Activity: Toxic
[6]
  MIC: 62.5 µM (≈ 23.3 µg/mL)
[7]
  MIC: 62.5 µM (≈ 23.3 µg/mL)
[8]
  MIC: 32 µM (≈ 11.9 µg/mL)
[9]
  MIC: 62.5 µM (≈ 23.3 µg/mL)
[10]
  MIC: 62.5 µM (≈ 23.3 µg/mL)
[11]
  MIC: 62.5 µM (≈ 23.3 µg/mL)
